Experimental data from ChEMBL document CHEMBL4732105, “First orally bioavailable prodrug of proteolysis targeting chimera (PROTAC) degrades cyclin-dependent kinases 2/4/6 in vivo” (Eur J Med Chem, 2021).
Calls of active or inactive are those of the source. The rule behind the calls is not given here.

Tests used:
[1] = tested on: A-375; assay: Cytotoxicity against human A375 cells assessed as reduction in cell viability after 72 hrs by MTT assay; assay type: functional, cell-based; conditions: A-375, 72 h
In short: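 Cells exposed to compound for 72 h and viability read by MTT; IC50 from three independent experiments.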

[2] = target: T1, Protein cereblon/Cyclin-dependent kinase 4 (Homo sapiens) (UniProt P11802+Q96SW2); assay: Protac activity at CRBN/CDK4 in human A-375 cells assessed as induction of CDK4 protein degradation after 12 hrs by Western blot analysis; assay type: cell-based; conditions: dose 62.5-1000 nM
In short: (§1)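 B16F10 and A375 cells treated with DMSO or serial dilutions of compound for 12 h (concentration series), or for the indicated times (time course). CDK2, CDK4 and CDK6 protein levels determined by western blot.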

[3] = target: Protein cereblon/Cyclin-dependent kinase 2 (Mus musculus) (UniProt P97377+Q8C7D2); assay: Protac activity at CRBN/CDK2 in mouse B16F10 cells assessed as induction of CDK2 protein degradation at 500 nM by Western blot analysis; assay type: cell-based; conditions: B16-F10, time hrs <=12, TDE = time-dependent effect; in short: as §1
[4] = target: T2, Protein cereblon/Cyclin-dependent kinase 6 (Mus musculus) (UniProt Q8C7D2+Q64261); assay: Protac activity at CRBN/CDK6 in mouse B16F10 cells assessed as induction of CDK6 protein degradation at 500 nM by Western blot analysis; assay type: cell-based; conditions: B16-F10, time hrs <=12, TDE = time-dependent effect; in short: as §1
[5] = target: T1, Protein cereblon/Cyclin-dependent kinase 4 (Homo sapiens); assay: Protac activity at CRBN/CDK4 in human A-375 cells assessed as induction of CDK4 protein degradation at 1000 nM by Western blot analysis; assay type: cell-based; conditions: time hrs <=12, TDE = time-dependent effect; in short: as §1
[6] = target: T3, Protein cereblon/Cyclin-dependent kinase 4 (Mus musculus) (UniProt P30285+Q8C7D2); assay: Protac activity at CRBN/CDK4 in mouse B16F10 cells assessed as induction of CDK4 protein degradation at 100 nM for 6 hrs in presence of proteasome inhibitor MG132 by Western blot analysis; assay type: cell-based; conditions: B16-F10
In short: (§2)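 B16F10 cells pre-treated 2 h with DMSO, pomalidomide (10 μM), MG132 (20 μM) or a parent CDK ligand, then exposed to 100 nM degrader for 6 h. CDK2/4/6 protein levels read by western blot.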

[7] = tested on: B16-F10; assay: Inhibition of colony formation in mouse B16F10 cells at 50 to 100 nM measured after 7 days by crystal violet staining based colony formation assay; assay type: functional, cell-based; conditions: dose 50-100 nM, time 7.0 day
In short: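 Colony formation (long-term growth) assay in A375 and B16F10 cells under continuous compound exposure for 7 days, then clonogenic growth quantified. Mean ± SD, n = 3; Student's t-test.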

[8] = tested on: A-375; assay: Induction of apoptosis in human A-375 cells incubated for 48 hrs by Annexin V-FITC/PI staining based flow cytometry; assay type: functional, cell-based; conditions: dose nM <=1000, time 48.0 hrs
[9] = tested on: B16-F10; assay: Induction of apoptosis in mouse B16F10 cells assessed as increase in P-53 level upto 1000 nM incubated for 48 hrs by Western blot analysis; assay type: functional, cell-based; conditions: dose nM <=1000, time 48.0 hrs
In short: (§3)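 A375 and B16F10 cells incubated with compound for 48 h. Cleaved caspase-3, cleaved PARP, total P53, Bcl-2 and Bax measured by western blot.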

[10] = tested on: A-375; assay: Induction of apoptosis in human A-375 cells assessed as decrease in Bcl-2 level upto 2000 nM incubated for 48 hrs by Western blot analysis; assay type: functional, cell-based; conditions: dose nM <=2000, time 48.0 hrs; in short: as §3
[11] = Tmax in Sprague-Dawley rat at 200 mg/kg, po; assay type: ADME, organism-based; conditions: in vivo
In short: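 SD rats, n = 3, single dose of prodrug: IV by tail vein at 10 mg/Kg, or PO at 200 mg/Kg. Plasma levels of prodrug and released active degrader followed over 0–12 h. Parameters derived by a non-compartmental model.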

[12] = target: T2, Protein cereblon/Cyclin-dependent kinase 6 (Mus musculus); assay: Protac activity at CRBN/CDK6 in mouse B16F10 cells assessed as induction of CDK6 protein degradation at 100 nM for 6 hrsin presence of Pomalidomide by Western blot analysis; assay type: cell-based; conditions: B16-F10, time 6.0 hrs; in short: as §2
[13] = target: T2, Protein cereblon/Cyclin-dependent kinase 6 (Mus musculus); assay: Protac activity at CRBN/CDK6 in mouse B16F10 cells assessed as induction of CDK6 protein degradation at 100 nM for 6 hrsin presence of methyl 6-(7-cyclopentyl-6-(dimethylcarbamoyl)-7H-pyrrolo[2,3-d]pyrimidin-2-ylamino)nicotinate by Western blot analysis; assay type: cell-based; conditions: B16-F10, time 6.0 hrs; in short: as §2
[14] = target: T3, Protein cereblon/Cyclin-dependent kinase 4 (Mus musculus); assay: Protac activity at CRBN/CDK4 in mouse B16F10 cells assessed as induction of CDK4 protein degradation at 100 nM for 6 hrsin presence of Ribociclib by Western blot analysis; assay type: cell-based; conditions: B16-F10, time 6.0 hrs
[15] = tested on: B16-F10; assay: Induction of apoptosis in mouse B16F10 cells assessed as viable cells at 125 nM incubated for 48 hrs by Annexin V-FITC/PI staining based flow cytometry (reference value: 95.9%); assay type: functional; conditions: read-out: Activity
[16] = tested on: B16-F10; assay: Induction of apoptosis in mouse B16F10 cells assessed as viable cells at 500 nM incubated for 48 hrs by Annexin V-FITC/PI staining based flow cytometry (reference value: 95.9%); assay type: functional; conditions: read-out: Activity
[17] = tested on: B16-F10; assay: Induction of apoptosis in mouse B16F10 cells assessed as early apoptotic cells at 500 nM incubated for 48 hrs by Annexin V-FITC/PI staining based flow cytometry (reference value: 3.52%); assay type: functional
[18] = tested on: B16-F10; assay: Induction of apoptosis in mouse B16F10 cells assessed as late apoptotic cells at 250 nM incubated for 48 hrs by Annexin V-FITC/PI staining based flow cytometry (reference value: 0.551%); assay type: functional
[19] = tested on: B16-F10; assay: Induction of apoptosis in mouse B16F10 cells assessed as necrotic cells at 125 nM incubated for 48 hrs by Annexin V-FITC/PI staining based flow cytometry (reference value: 0.21%); assay type: functional
[20] = tested on: A-375; assay: Induction of apoptosis in human A-375 cells assessed as viable cells at 1000 nM incubated for 48 hrs by Annexin V-FITC/PI staining based flow cytometry (reference value: 93.3%); assay type: functional; conditions: read-out: Activity
[21] = tested on: A-375; assay: Induction of apoptosis in human A-375 cells assessed as late apoptotic cells at 250 nM incubated for 48 hrs by Annexin V-FITC/PI staining based flow cytometry (reference value: 3.28%); assay type: functional
[22] = tested on: A-375; assay: Induction of apoptosis in human A-375 cells assessed as late apoptotic cells at 1000 nM incubated for 48 hrs by Annexin V-FITC/PI staining based flow cytometry (reference value: 3.28%); assay type: functional
[23] = tested on: A-375; assay: Induction of apoptosis in human A-375 cells assessed as necrotic cells at 500 nM incubated for 48 hrs by Annexin V-FITC/PI staining based flow cytometry (reference value: 0.602%); assay type: functional
[24] = tested on: B16-F10; assay: Induction of cell cycle arrest in mouse B16-F10 cells assessed as accumulation at G1 phase at 50 uM incubated for 48 hrs by propidium iodide staining based flow cytometry (reference value: 52.59%); assay type: functional
[25] = tested on: B16-F10; assay: Induction of cell cycle arrest in mouse B16-F10 cells assessed as accumulation at G2 phase at 100 uM incubated for 48 hrs by propidium iodide staining based flow cytometry (reference value: 18.22%); assay type: functional
[26] = tested on: A-375; assay: Induction of cell cycle arrest in human A-375 cells assessed as accumulation at G1 phase at 250 uM incubated for 48 hrs by propidium iodide staining based flow cytometry (reference value: 58.26%); assay type: functional
In short: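 Tumor cells incubated 48 h in complete medium with compound or DMSO at various concentrations, stained with propidium iodide, and DNA content read by flow cytometry. G0/G1, S and G2/M fractions reported; mean ± SD, n = 3, Student's t-test.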

T2 sequence (Q64261 whole entry, looked up): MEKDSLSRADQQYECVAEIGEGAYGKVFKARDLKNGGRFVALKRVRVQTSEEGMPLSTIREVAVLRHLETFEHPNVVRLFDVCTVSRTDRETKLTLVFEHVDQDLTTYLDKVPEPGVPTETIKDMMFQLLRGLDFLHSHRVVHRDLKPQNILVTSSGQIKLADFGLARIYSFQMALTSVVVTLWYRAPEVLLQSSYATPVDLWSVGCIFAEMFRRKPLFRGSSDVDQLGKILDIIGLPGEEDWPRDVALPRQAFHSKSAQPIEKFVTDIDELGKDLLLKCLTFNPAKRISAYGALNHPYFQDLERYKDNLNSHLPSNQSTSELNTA
T2 sequence (Q8C7D2 whole entry, looked up): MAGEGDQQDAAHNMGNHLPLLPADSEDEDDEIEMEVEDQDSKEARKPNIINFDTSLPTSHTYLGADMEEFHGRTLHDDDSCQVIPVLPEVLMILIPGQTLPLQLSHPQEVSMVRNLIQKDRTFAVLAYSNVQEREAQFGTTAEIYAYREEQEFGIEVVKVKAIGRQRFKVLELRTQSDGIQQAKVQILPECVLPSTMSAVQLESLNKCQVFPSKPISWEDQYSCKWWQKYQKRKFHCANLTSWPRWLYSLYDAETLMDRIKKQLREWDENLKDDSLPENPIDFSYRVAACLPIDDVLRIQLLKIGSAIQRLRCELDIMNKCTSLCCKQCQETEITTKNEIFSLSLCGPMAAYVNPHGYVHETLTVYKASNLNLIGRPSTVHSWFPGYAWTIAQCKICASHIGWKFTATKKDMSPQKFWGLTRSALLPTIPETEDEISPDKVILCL
T1 sequence (P11802 2-303 limits assumed): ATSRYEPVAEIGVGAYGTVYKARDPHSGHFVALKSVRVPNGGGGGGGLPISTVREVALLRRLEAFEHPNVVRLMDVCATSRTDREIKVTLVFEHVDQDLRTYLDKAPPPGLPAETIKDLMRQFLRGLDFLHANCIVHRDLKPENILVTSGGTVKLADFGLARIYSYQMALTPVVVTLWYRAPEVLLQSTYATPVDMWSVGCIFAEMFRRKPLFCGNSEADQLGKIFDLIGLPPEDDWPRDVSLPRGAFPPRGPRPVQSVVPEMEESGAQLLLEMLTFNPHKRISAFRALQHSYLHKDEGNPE
T1 sequence (Q96SW2 whole entry partner): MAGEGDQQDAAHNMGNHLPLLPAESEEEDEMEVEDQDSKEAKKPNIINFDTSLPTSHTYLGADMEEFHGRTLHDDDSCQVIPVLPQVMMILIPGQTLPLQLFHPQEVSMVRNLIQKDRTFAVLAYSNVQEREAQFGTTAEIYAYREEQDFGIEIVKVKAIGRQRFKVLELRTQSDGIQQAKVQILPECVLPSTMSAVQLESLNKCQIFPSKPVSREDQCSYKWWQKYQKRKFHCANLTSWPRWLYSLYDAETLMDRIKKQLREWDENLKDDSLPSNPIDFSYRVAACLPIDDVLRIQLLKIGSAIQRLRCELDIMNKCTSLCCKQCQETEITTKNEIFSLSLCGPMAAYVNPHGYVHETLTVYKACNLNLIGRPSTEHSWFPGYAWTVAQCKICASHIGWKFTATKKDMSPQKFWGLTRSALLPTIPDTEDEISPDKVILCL
T3 sequence (P30285 whole entry, looked up): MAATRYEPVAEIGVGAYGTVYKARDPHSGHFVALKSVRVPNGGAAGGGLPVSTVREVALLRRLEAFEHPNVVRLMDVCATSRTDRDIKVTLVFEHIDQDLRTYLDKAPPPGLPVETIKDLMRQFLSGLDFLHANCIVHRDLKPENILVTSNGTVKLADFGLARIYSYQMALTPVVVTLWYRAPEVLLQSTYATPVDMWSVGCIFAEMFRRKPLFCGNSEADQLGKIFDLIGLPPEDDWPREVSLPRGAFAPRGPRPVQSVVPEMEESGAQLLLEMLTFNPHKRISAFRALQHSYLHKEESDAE
T3 sequence (Q8C7D2 whole entry, looked up): as the sequence (Q8C7D2 whole entry, looked up) above
Protein cereblon/Cyclin-dependent kinase 2 (Mus musculus), sequence (Q8C7D2 whole entry, looked up, other chains not shown): as the sequence (Q8C7D2 whole entry, looked up) above

CN(C)C(=O)c1cc2cnc(Nc3ccc(C(=O)NCCCCCCNc4cccc5c4C(=O)N(C4CCC(=O)NC4=O)C5=O)cc3)nc2n1C1CCCC1 (stereo unspecified)
IC50 [1]: 166 nM
Activity [2]: Dose-dependent effect
Activity [3]: Tde
Activity [4]: Tde
Activity [5]: Tde
Activity [6]: inactive
inhibition [7]: Active
Activity [8]: Dose-dependent effect
Activity [9]: Active
Activity [10]: Active
Tmax [11]: 15 min
Activity [12]: inactive
Activity [13]: inactive
Activity [14]: inactive
viability at 0.125 µM [15]: 86.1%
viability at 0.5 µM [16]: 4.73%
Activity [17]: 93.6%
Activity [18]: 6.13%
Activity [19]: 0.289%
viability at 1 µM [20]: 55.2%
Activity [21]: 3.78%
Activity [22]: 14.8%
Activity [23]: 0.153%
Activity [24]: 49.54%
Activity [25]: 30.56%
Activity [26]: 67.64%
